Laboratory results reported in ChEMBL document CHEMBL1141169, “Discovery of 5-arylsulfonamido-3-(pyrrolidin-2-ylmethyl)-1H-indole derivatives as potent, selective 5-HT6 receptor agonists and antagonists” (J Med Chem, 2005).

Legend:
[1] = target: T1, 5-hydroxytryptamine receptor 6 (Homo sapiens, UniProt P50406); experiment: Percentage inhibition of [3H]LSD binding to human 5-hydroxytryptamine 6 receptor expressed in HeLa cells at 1000 nM; assay type: cell-based
In short: (§1)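 Competition binding against [3H]-LSD on cloned human 5-HT6 receptors stably expressed in HeLa cells. Ki determined in triplicate; single-point lines are % inhibition at 1000 nM.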

[2] = target: T1, 5-hydroxytryptamine receptor 6; conditions: HeLa
D(2) dopamine receptor = D(2) dopamine receptor (Homo sapiens, UniProt P14416); experiment: Inhibition of [3H]spiperone binding to human dopamine receptor D2 expressed in CHO-K1 cells; assay type: cell-based
Chain of D(2) dopamine receptor (P14416 whole entry): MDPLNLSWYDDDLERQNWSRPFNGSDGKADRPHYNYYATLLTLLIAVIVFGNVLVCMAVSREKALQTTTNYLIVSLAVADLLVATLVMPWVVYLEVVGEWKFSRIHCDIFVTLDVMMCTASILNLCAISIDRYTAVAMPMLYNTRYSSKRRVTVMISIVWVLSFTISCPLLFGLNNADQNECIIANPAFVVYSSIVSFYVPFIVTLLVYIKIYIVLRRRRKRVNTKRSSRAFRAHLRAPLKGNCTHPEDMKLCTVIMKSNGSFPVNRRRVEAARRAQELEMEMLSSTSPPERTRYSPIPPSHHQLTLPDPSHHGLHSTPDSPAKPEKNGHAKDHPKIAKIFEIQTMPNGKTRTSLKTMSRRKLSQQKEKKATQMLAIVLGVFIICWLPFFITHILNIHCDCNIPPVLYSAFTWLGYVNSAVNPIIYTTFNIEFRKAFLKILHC
In short: (§2)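 Radioligands: 5-HT1A, 8-hydroxy-[3H]-DPAT; 5-HT2C, [3H]-5-HT; 5-HT2A, [125I]DOI; D2, D3 and D4, [3H]spiperone. Ki determined in triplicate, or n = 1 where footnoted.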

D(3) dopamine receptor = D(3) dopamine receptor (Homo sapiens, UniProt P35462); experiment: Inhibition of [3H]spiperone binding to human dopamine receptor D3 expressed in CHO-K1 cells; assay type: cell-based; in short: as §2
Chain of D(3) dopamine receptor (P35462 whole entry): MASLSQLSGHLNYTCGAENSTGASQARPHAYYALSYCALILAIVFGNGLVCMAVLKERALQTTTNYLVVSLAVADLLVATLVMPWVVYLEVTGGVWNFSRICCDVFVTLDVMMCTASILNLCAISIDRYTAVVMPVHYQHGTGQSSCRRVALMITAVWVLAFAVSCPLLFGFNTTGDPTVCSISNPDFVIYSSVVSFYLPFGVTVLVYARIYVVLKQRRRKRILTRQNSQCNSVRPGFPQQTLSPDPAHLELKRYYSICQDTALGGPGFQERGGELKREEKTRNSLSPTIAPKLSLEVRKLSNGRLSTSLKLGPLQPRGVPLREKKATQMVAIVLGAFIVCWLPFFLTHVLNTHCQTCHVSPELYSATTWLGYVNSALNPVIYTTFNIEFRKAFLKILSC

D(4) dopamine receptor = target: T2, D(4) dopamine receptor (Homo sapiens, UniProt P21917); experiment: Inhibition of [3H]spiperone binding to human dopamine receptor D4 expressed in CHO-K1 cells; assay type: cell-based; in short: as §2
T2 sequence (P21917 whole entry): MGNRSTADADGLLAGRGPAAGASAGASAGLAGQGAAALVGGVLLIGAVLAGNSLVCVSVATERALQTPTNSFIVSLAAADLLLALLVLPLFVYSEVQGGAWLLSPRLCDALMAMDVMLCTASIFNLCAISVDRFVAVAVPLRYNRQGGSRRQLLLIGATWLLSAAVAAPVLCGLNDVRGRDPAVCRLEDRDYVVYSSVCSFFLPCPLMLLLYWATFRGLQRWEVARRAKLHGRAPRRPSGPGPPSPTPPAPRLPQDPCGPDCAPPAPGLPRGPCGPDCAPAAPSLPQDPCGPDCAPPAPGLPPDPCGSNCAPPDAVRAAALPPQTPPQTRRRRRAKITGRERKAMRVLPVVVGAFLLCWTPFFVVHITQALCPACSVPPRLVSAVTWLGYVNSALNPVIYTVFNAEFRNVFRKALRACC

[3] = target: 5-hydroxytryptamine receptor 7 (Homo sapiens, UniProt P34969); experiment: Inhibition of [3H]-LSD binding to 5-hydroxytryptamine 7 receptor expressed in CHO cells; assay type: cell-based
Chain of 5-hydroxytryptamine receptor 7 (P34969 whole entry): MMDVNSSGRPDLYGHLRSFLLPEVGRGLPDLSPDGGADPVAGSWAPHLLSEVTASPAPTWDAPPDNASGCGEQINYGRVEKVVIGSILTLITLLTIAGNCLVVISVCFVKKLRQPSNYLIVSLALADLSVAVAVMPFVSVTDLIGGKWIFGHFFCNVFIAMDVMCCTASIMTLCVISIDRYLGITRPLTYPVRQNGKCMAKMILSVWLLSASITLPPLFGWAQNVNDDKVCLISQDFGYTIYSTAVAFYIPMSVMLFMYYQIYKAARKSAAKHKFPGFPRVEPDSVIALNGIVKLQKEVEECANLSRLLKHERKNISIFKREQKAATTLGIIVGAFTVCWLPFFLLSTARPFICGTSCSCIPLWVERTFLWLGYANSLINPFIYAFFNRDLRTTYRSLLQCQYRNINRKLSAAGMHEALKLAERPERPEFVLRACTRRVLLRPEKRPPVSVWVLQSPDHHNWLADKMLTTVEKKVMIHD
In short: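 Displacement of [3H]-LSD from human 5-HT7 receptor clone stably expressed in CHO cells. Ki in triplicate, or n = 1 where footnoted.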

[4] = target: T3, 5-hydroxytryptamine receptor 1A (Homo sapiens, UniProt P08908); experiment: Inhibition of [3H]8-OH-DPAT binding to human 5-hydroxytryptamine 1A receptor expressed in CHO cells; assay type: cell-based; in short: as §2
T3 sequence (P08908 whole entry): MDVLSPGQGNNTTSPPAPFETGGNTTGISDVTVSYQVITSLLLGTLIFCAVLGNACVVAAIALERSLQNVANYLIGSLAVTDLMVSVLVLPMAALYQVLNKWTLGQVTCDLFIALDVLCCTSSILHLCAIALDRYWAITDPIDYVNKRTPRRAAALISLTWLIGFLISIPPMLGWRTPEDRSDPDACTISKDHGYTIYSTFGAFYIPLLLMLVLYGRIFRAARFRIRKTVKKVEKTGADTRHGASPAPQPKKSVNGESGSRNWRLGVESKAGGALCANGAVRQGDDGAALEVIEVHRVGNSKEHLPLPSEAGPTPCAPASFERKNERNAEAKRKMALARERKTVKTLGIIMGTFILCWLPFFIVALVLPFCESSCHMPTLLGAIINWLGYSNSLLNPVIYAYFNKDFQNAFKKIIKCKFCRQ

[5] = target: 5-hydroxytryptamine receptor 1D (Homo sapiens, UniProt P28221); experiment: Inhibition of [3H]-8-OH-DPAT binding to human 5-hydroxytryptamine 1D receptor expressed in CHO cells; assay type: cell-based
Chain of 5-hydroxytryptamine receptor 1D (P28221 whole entry): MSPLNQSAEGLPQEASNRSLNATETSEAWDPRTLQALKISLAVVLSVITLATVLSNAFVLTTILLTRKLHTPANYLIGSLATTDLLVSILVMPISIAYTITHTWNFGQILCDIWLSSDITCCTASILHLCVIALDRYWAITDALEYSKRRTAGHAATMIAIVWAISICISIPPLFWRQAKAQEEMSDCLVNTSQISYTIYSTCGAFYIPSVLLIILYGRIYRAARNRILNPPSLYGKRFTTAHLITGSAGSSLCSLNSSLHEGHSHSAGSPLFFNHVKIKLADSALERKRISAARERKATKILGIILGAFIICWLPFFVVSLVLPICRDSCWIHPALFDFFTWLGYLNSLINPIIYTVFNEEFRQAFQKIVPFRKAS

[6] = target: T4, 5-hydroxytryptamine receptor 1F (Homo sapiens, UniProt P30939); experiment: Inhibition of [3H]8-OH-DPAT binding to human 5-hydroxytryptamine 1F receptor expressed in CHO cells; assay type: cell-based
T4 sequence (P30939 whole entry): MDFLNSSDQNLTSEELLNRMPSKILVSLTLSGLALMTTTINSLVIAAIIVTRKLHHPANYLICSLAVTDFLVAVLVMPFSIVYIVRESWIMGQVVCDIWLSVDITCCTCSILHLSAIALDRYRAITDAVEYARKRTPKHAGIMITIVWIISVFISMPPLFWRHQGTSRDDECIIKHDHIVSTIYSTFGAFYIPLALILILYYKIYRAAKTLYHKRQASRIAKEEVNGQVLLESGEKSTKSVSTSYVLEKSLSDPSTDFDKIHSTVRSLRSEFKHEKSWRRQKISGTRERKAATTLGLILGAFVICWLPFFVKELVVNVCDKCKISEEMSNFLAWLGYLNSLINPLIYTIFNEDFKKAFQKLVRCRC

[7] = target: T1, 5-hydroxytryptamine receptor 6; experiment: Inhibition of [3H]LSD binding to human 5-hydroxytryptamine 6 receptor expressed in HeLa cells; assay type: cell-based; in short: as §1
[8] = target: T5, 5-hydroxytryptamine receptor 2A (Homo sapiens, UniProt P28223); experiment: Inhibition of [125I]DOI binding to human 5-hydroxytryptamine 2A receptor expressed in CHO cells; assay type: cell-based; in short: as §2
T5 sequence (P28223 whole entry): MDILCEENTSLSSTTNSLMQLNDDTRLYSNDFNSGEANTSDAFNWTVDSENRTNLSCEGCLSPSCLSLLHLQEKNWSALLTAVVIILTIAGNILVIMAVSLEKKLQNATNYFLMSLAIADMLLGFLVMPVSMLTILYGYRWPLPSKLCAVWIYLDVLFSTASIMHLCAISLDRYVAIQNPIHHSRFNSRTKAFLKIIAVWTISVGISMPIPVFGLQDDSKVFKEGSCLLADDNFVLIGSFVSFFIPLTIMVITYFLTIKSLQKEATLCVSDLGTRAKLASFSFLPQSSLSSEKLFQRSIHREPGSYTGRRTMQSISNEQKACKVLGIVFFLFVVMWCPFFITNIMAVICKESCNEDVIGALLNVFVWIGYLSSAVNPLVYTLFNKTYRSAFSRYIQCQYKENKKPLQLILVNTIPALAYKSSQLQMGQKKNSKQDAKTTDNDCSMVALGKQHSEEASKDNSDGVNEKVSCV

[9] = target: T1, 5-hydroxytryptamine receptor 6; experiment: Effective agonist concentration in cAMP release assay in HeLa cells expressing human 5-hydroxytryptamine 6 receptor; assay type: functional, cell-based
In short: (§3)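 cAMP production read out across a range of ligand concentrations in HeLa cells stably transfected with the human 5-HT6 receptor, ligand given alone as agonist. EC50 and Emax each determined in triplicate.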

[10] = target: T1, 5-hydroxytryptamine receptor 6; experiment: Maximum percentage agonism of cAMP production in HeLa cells expressing human 5-hydroxytryptamine 6 receptor; assay type: functional, cell-based; in short: as §3
[11] = target: T6, 5-hydroxytryptamine receptor 2C (Homo sapiens, UniProt P28335); experiment: Inhibition of [3H]5-HT binding to human 5-hydroxytryptamine 2C receptor expressed in CHO cells; assay type: cell-based; in short: as §2
T6 sequence (P28335 whole entry): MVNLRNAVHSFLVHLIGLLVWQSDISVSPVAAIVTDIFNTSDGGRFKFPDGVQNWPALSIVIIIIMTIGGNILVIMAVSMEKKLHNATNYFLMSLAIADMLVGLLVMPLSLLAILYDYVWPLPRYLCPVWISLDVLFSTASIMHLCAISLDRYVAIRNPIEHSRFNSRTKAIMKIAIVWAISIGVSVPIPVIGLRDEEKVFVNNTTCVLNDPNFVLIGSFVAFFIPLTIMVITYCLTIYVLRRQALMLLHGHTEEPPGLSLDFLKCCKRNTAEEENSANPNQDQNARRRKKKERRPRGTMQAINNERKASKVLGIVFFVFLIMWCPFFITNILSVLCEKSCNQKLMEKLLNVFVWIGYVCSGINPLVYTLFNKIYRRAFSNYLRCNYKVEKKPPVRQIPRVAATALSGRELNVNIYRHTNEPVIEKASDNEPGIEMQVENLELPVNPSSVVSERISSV

[12] = target: T5, 5-hydroxytryptamine receptor 2A; experiment: Percentage inhibition of [125I]DOI binding to human 5-hydroxytryptamine 2A receptor expressed in CHO cells at 1000 nM; assay type: cell-based

T1 sequence (P50406 whole entry): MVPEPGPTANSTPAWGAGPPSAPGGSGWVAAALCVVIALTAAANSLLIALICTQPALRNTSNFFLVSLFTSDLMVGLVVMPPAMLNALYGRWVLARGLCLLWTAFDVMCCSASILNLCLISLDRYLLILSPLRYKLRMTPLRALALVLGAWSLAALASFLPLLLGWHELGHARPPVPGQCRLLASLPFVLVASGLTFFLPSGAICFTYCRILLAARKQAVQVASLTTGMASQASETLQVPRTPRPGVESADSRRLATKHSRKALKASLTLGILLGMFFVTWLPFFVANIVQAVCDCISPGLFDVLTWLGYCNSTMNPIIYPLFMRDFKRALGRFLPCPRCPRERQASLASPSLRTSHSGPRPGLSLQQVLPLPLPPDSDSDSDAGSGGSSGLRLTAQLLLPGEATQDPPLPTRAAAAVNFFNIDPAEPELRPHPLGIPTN

Compound `O=S(=O)(Nc1ccc2[nH]cc(C[C@@H]3CCCN3)c2c1)c1ccc(F)cc1` has an inhibition [1] of 74%.
In the case of `COc1ccc2c(c1)c(CCN(C)C)cn2S(=O)(=O)c1ccccc1`, the Affinity [2] is reported as 16 nM.
`CN1CCC[C@@H]1Cc1c[nH]c2ccc(NS(=O)(=O)c3ccccc3Cl)cc12` was tested, and the Ki (D(2) dopamine receptor) was greater than 2000 nM, the Ki (D(3) dopamine receptor) was greater than 1000 nM and the Ki (D(4) dopamine receptor) was greater than 5000 nM. It also gave a Ki [3] of 74 nM, a Ki [4] of 170 nM and a Ki [5] of 29.5 nM. For the same compound, the Ki [6] was 16 nM, the Ki [7] was 1 nM and the Ki [8] was 367 nM. For the same compound, the EC50 [9] was 1.1 nM, the Emax [10] was 100% and the Ki [11] was 289 nM.
In the case of `O=S(=O)(Nc1ccc2[nH]cc(C[C@H]3CCCN3)c2c1)c1ccccc1Cl`, the Ki (D(2) dopamine receptor) is reported as greater than 5000 nM, the Ki (D(3) dopamine receptor) is reported as greater than 5000 nM and the Ki (D(4) dopamine receptor) is reported as greater than 5000 nM. The Ki [4] was 552 nM, the Ki [5] was greater than 1000 nM and the Ki [6] was 12.3 nM. For the same compound, the Ki [7] was 3 nM, the EC50 [9] was 1.3 nM and the Emax [10] was 100%. The Ki [11] was 566 nM.
`CN1CCC[C@@H]1Cc1c[nH]c2ccc(NS(=O)(=O)c3cccc(Cl)c3)cc12` was tested, and the Ki (D(2) dopamine receptor) was greater than 2000 nM, the Ki (D(3) dopamine receptor) was 930 nM and the Ki (D(4) dopamine receptor) was greater than 5000 nM. The Ki [3] was 24 nM, the Ki [4] was 200 nM and the Ki [5] was 4.7 nM. For the same compound, the Ki [6] was 2.7 nM, the Ki [7] was 0.4 nM and the Ki [8] was 269 nM. It also gave an EC50 [9] of 1.6 nM, an Emax [10] of 100% and a Ki [11] of 231 nM.
`COc1ccc(S(=O)(=O)Nc2ccc3[nH]cc(C[C@@H]4CCCN4)c3c2)cc1` was tested, and the inhibition [1] was 64%.
In the case of `O=S(=O)(Cc1ccccc1I)Nc1ccc2[nH]cc(C[C@H]3CCCN3)c2c1`, the inhibition [12] is reported as 42% and the Emax [10] is reported as 100%.
